Assay results pooled from the literature.
Each line is one published result; the experiments were not run side by side.
Target: Tyrosine-protein kinase Blk (BLK, Homo sapiens, UniProt P51451)

| SMILES | assay | setting | quantity | result |
| --- | --- | --- | --- | --- |
| CC#CC(=O)N1CCC[C@H]1c1nc(-c2ccc(C(=O)Nc3ccccn3)cc2)c2c(N)nccn12 | enzyme activity, inhibitor | 1 µM | inhibition | 47% |
| C1=C/COCc2cc(ccc2OCCN2CCCC2)Nc2nccc(n2)-c2cccc(c2)COC/1 | binding | 0.1 µM | remaining binding | 97% |
| C[C@H]1CC[C@H](n2c3cnccc3c3cnc(Nc4ccc5c(n4)CCN(C(=O)CO)C5)nc32)CC1 | cell-free assay, competition with immobilised ligand | 1 µM | remaining binding | 53% |
| CC(C)S(=O)(=O)c1ccc2nccc(Nc3ccc4sc(C5CCCC5)nc4c3)c2c1 | enzyme activity, inhibitor | 1 µM | activity vs control | 80% |
| Cc1ccc(NC(=O)c2ccnc(C(F)(F)F)c2)cc1-c1cc(OCCO)nc(N2CCOCC2)c1 | binding, competition with immobilised ligand | 1 µM | remaining binding | 100% |
| CCCCC(=O)Nc1ccc(-c2ccc3ncn(CCC)c(=O)c3c2)cn1 | binding, competition with immobilised ligand | 0.5 µM | remaining binding | 83% |
| CO[C@@H]1[C@H](N(C)C(=O)c2ccccc2)C[C@H]2O[C@]1(C)n1c3ccccc3c3c4c(c5c6ccccc6n2c5c31)C(=O)NC4 | enzyme activity, inhibitor | 1 µM | inhibition | 79% |
| COc1ccc2oc(-c3ccc4nc(N)oc4c3)c/c(=N\c3ccccc3NC(=O)CCN)c2c1 | binding | 1 µM | remaining binding | 92% |
